Most compounds without a hit are left out; they make up all but 2.3% or so of the library.
TAAR1 ag: agonists of human TAAR1. activation, % at 3 µM. CHO RD-HGA16 TAAR1, Fluo-8 calcium fluorescence; vehicle wells 0%, saturating PEA agonist 100%. hit rate 0.99% among 360,000. AID 624467;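 active = activation above the mean activation of all test compounds in the run plus 3 SD, cut at about 38% in these data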
Target sequence (Q96RJ0 whole entry, looked up): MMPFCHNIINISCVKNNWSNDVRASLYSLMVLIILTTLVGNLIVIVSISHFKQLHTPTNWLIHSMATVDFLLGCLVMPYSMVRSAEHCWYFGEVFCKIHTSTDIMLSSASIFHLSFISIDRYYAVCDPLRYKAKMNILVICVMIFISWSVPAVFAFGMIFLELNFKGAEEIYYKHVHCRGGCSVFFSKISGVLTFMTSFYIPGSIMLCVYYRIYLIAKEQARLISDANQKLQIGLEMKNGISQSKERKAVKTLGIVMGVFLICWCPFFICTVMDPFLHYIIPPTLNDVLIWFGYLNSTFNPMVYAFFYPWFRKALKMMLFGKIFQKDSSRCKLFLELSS
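Benchmarks: low control DMSO, high control PEA (EC100); System: CHO RD-HGA16 cells carrying human TAAR1 plus Gα16; Detection: Fluo-8 fluorescence, 5 s baseline then 140 s kinetic read; Schedule: 17-24 h plating, Fluo-8 75 min 37 °C, 30 min RT; Read-out basis: % activation from peak over basal fluorescence ratio, DMSO-to-PEA scaled.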
TAAR1 antag: human TAAR1 antagonism; Q96RJ0; CHO RD-HGA16 TAAR1, Fluo-8 calcium fluorescence, antagonist; inhibition, % at 3 µM; hit rate 1.5% among 360,000; AID 624466;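 active = inhibition above a per-plate cutoff, the mean inhibition of test compounds on that plate plus 3 SD, cut at about 49% in these data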
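test system = CHO RD-HGA16 cells bearing hTAAR1 | replication = singlicate | controls = DMSO-only wells and EC80 β-PEA-stimulated wells | reagent = EC80 β-phenethylamine stimulus | read-out basis = percent inhibition of PEA-evoked calcium signal, max/basal emission ratio | schedule = seeding 17-24 h prior, 75-min 37 °C, 30-min RT dye loading | signal = kinetic Fluo-8 calcium fluorescence measurement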
OXTR potentiator: human OXTR potentiation; P30559; CHO-OTR cells, Fluo-8 calcium fluorescence, potentiator mode; 0% = oxytocin EC15, 100% = EC100; activation, % at 3 µM; hit rate 0.061% among 320,000; AID 2445;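 active = activation above that plate's cutoff, the mean activation of tested compounds plus 3 SD, cut at about 6.6% in these data, passing the limit was not always enough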
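Material: CHO-OTR cells, human receptor; compound dosing: single dose, 3.0 µM nominal final compound concentration; schedule: 6 min compound pre-incubation at room temperature, 100 s kinetic read; measured by: kinetic Fluo-8 calcium fluorescence; read-out basis: % activation vs EC15 and EC100 oxytocin; controls: EC15 oxytocin alone as 0%, 75 nM oxytocin as 100%; replicates: singlicate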
OXTR agonist: activates the human oxytocin receptor. P30559. AID 2435. hit rate 0.32% among 320,000. CHO-OTR cells, Fluo-8 calcium fluorescence; normalized: DMSO 0%, oxytocin 100%. activation, % at 3 µM;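 active = activation above the mean of all tested compounds plus 3 SD, cutoff set per screening run, cut at about 20% in these data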;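 also: peak over basal fluorescence ratio from a 100 s FLIPR kinetic read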
V1aR counter: counter-screen for oxytocin receptor agonists: human V1a receptor agonists | CHO-V1R cells, Fluo-8 calcium fluorescence, agonist mode; 0% DMSO, 100% 3 nM vasopressin | activation, % at 3 µM | hit rate 0.25% among 320,000;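 active = activation above the mean activation of all tested compounds plus 3 SD, per screening run, cut at about 20% in these data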;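 also: signal is peak over basal fluorescence ratio across a 100 second FLIPR read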
Target sequence (P37288 whole entry, looked up): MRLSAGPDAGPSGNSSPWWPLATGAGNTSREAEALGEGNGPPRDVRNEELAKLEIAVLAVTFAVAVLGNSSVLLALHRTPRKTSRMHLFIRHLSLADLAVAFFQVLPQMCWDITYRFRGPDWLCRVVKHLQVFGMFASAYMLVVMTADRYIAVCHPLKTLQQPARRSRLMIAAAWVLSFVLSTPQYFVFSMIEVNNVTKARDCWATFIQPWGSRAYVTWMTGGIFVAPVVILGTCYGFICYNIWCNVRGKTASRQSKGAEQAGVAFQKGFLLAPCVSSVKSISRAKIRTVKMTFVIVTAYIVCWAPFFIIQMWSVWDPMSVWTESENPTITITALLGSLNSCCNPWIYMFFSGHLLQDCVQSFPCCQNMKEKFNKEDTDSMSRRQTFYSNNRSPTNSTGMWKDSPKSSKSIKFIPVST
Of the large screens only hits and unclear results are named; the others gave an inactive call.

N#Cc1c(N)nc2c(c1-c1ccccc1)CCCC2	TAAR1 ag 41.4
COc1ccc(CCNC(=O)c2ccc(CNS(=O)(=O)c3ccc(C(C)(C)C)cc3)cc2)cc1OC	TAAR1 antag 56.2
COC(=O)[C@]1(C)CCC[C@@]2(C)C3CC[C@]4(OC(C)=O)C[C@@]3(CCC21)CC4=O (some centres undefined)	TAAR1 antag 51
COc1cc(-c2cc(C(=O)Nc3cc(S(=O)(=O)N4CCOCC4)ccc3O)c3ccccc3n2)cc(OC)c1OC	TAAR1 antag 51
COC(=O)c1nn(-c2ccc(-c3ccccc3)cc2)cc1O	TAAR1 antag 52.3
O=C(O)c1ccccc1NC(=S)NC(=O)c1sc2ccccc2c1Cl	none
Cc1ccsc1/C=N/NC(=O)c1ccc(-n2cccc2)cc1	none
CCn1c(C)c(C(C)=O)c(N2CCN(C(c3ccccc3)c3ccccc3)CC2)nc1=S	TAAR1 antag 50.3
COc1cc(/C=C2\SC(=S)N(NC(=O)c3ccc(O)cc3)C2=O)ccc1O	TAAR1 ag 57, OXTR agonist 64, V1aR counter 25
Cc1ccc(C)c(CN2CCC(CNC(=O)Nc3ccc(F)c(Cl)c3)CC2)c1	TAAR1 ag 38
NC(COCc1ccccc1)c1csc(Nc2cc(Oc3ccccc3)ncn2)n1 (centres undefined)	none (no result: OXTR potentiator, OXTR agonist, V1aR counter)
Cn1c(/C(C#N)=C(\O)c2ccc([N+](=O)[O-])cc2)nc2ccccc21	none
O=C(Cc1cccc2ccccc12)Nc1ccc(N2CCOCC2)cc1	TAAR1 ag 38.9
C/C(=N\NC(=O)c1ccccc1)c1ccccc1F	none
O=C(NCC(c1ccco1)N1CCCC1)c1ccc(S(=O)(=O)Nc2ccc(F)cc2)cc1 (centres undefined)	TAAR1 ag 40
CN(Cc1ccc(OC(F)F)cc1)C(=O)c1cccc(S(=O)(=O)N2CCN(c3ccccc3)CC2)c1	TAAR1 antag 75 (no result: OXTR potentiator, OXTR agonist, V1aR counter)
CC1CN(Cc2ccccc2)C(=S)N(c2ccccc2)C1=O (centres undefined)	none (no result: OXTR potentiator, OXTR agonist, V1aR counter)
CCCn1cc(CCC(=O)Nc2ccc(Oc3cccnc3)cc2)c2ccccc21	none (no result: OXTR potentiator, OXTR agonist, V1aR counter)
CC(C)(C)c1cc(CCC(=O)NNC(=S)NC(=O)c2ccccc2)cc(C(C)(C)C)c1O	OXTR agonist 57.7, V1aR counter 30.7 (no result: TAAR1 ag, TAAR1 antag)
CNC(=O)c1[nH]cnc1C(=O)N[C@@H](Cc1ccccc1)C(=O)OCc1ccccc1	TAAR1 antag 58.8
OCc1cccc(-c2cnc3c(Nc4cccc(OC(F)(F)C(F)F)c4)nccn23)c1	TAAR1 antag 60 (no result: OXTR potentiator, OXTR agonist, V1aR counter)
CC1(C(=O)NCc2cccc3ccccc23)CCN1CCc1ccccc1 (centres undefined)	none (no result: OXTR potentiator, OXTR agonist, V1aR counter)
C=CC[C@@H](CC(=O)N[C@H](CO)Cc1ccccc1)C(=O)N[C@@H](COC(=O)[C@H](CC=C)CC(=O)OC(C)(C)C)Cc1ccccc1	TAAR1 antag 50
O=C(NCc1ccccc1Br)c1cccc2c1C(=O)c1ccc(N3CCC(Cc4ccccc4)CC3)cc1S2(=O)=O	none (no result: TAAR1 ag, TAAR1 antag)
CS(=O)(=O)N1CCc2cc(-c3csc(NC(=O)Cc4cccs4)n3)ccc21	TAAR1 antag 50
O=C(/C=C/c1c(Cl)cccc1Cl)NCCc1ccccc1	TAAR1 ag 37.6
Cc1ccc(NC(=O)CCCc2c[nH]c3ccccc23)nc1	none
COc1cc(CN2C(=O)C(CCc3ccccc3)ON=C2c2cnccn2)cc(OC)c1 (centres undefined)	TAAR1 antag 50.5 (no result: OXTR potentiator, OXTR agonist, V1aR counter)
O=C(O)C1=CCCc2ccc(F)cc21	none (no result: OXTR potentiator, OXTR agonist, V1aR counter)
Cc1ccc(NC(=O)CN2C(=O)C(=O)N(C3CCCC3)C2=O)cc1Cl	none
CCC(NC(=O)c1cc(COc2ccc(F)cc2Cl)on1)c1ccncc1 (centres undefined)	TAAR1 ag 43 (no result: OXTR potentiator, OXTR agonist, V1aR counter)
COc1ccc(-c2cc(C3CCN(c4cc(Cl)nc(N)n4)CC3)[nH]n2)cc1	TAAR1 ag 43
c1csc(-c2nc3nc4ccccc4nc3n2Cc2ccc3c(c2)OCO3)c1	none
COc1ccc(C(CCN2CCCC2)c2c(OC)cc(OC)c3c(-c4ccccc4)cc(=O)oc23)cc1 (centres undefined)	none
COc1ccc(/C=N/NC(=O)c2ccccc2OC)cc1COc1ccccc1[N+](=O)[O-]	TAAR1 antag 50.8
COc1c(C(=O)Nc2ccc(Cc3ccncc3)cc2)ccc2ccccc12	TAAR1 antag 55
C[C@H](CO)N1C[C@H](C)[C@@H](CN(C)C(=O)Nc2ccccc2)Oc2c(NC(=O)Nc3ccc(C(F)(F)F)cc3)cccc2C1=O	TAAR1 antag 49.4
CCC(C)N(C(=O)COC(=O)CNC(=O)c1sc2ccccc2c1Cl)C1CCS(=O)(=O)C1 (centres undefined)	none
O=C(Nc1cccc(F)c1)NC1CC2CCCC(C1)N2C1CC1 (centres undefined)	none
Cc1cc(C)nc(/N=C(\N)Nc2ccc(OCc3ccccc3)cc2)n1	TAAR1 ag 127, TAAR1 antag 106, OXTR agonist 75, V1aR counter 77
O=C(Nc1nc(-c2ccccc2Cl)cs1)c1cccnc1	TAAR1 ag 41
COc1cccc(/C=N/Nc2ccnc(=O)[nH]2)c1O	none
COc1ccc(OC)c(-c2csc(NC(=O)Cn3[nH]c(=O)c4ccccc4c3=O)n2)c1	TAAR1 antag 54
Cc1ccsc1/C=C/C1=Cc2c(sc(NC(=O)CSc3n[nH]c(N)n3)c2C#N)C(C)(C)C1	OXTR agonist 46.1
Cc1[nH]nc2ncc(C(=O)c3cc(F)ccc3O)cc12	none
OC(CNCCC1C=Nc2ccccc21)Cn1c2ccc(Cl)cc2c2cc(Cl)ccc21 (centres undefined)	TAAR1 ag 39.7
CC(OC(=O)Cc1coc2cc3c(cc12)CCC3)C(=O)NC(N)=O (centres undefined)	none
O=C(Nc1ccc(Cl)cc1)c1nc[nH]c1C(=O)NCCCCNC(=O)c1[nH]cnc1C(=O)Nc1ccc(Cl)cc1	TAAR1 antag 52
O=C(Nc1cccc(C(=O)NC2CC2)c1)c1ccc(Cl)c(S(=O)(=O)N2CCOCC2)c1	none
CC(C)Cn1cnc2c(c(-c3ccccc3)c(-c3ccccc3)n2Cc2ccco2)c1=N	TAAR1 ag 42
O=C(CSc1nnc2ccccn12)Nc1ccc(S(=O)(=O)N2CCOCC2)cc1	none
O=c1c2ccccc2[nH]c(=S)n1C1CCCCC1	TAAR1 ag 40
CSCCC(NC(=O)COc1ccccc1)C(=O)N(C)Cc1c(F)cccc1Cl (centres undefined)	TAAR1 antag 52 (no result: OXTR potentiator, OXTR agonist, V1aR counter)
Cc1cc2c(cc1S(=O)(=O)CCC(=O)NC1CCC(C)CC1)OCC(=O)N2 (centres undefined)	none
COC(=O)[C@]12C[C@H](CC(=O)NCC3CCCCC3)C(=O)N(Cc3ccccc3)C1=C[C@H](C1CCCC1)O[C@@H]2C	none (no result: OXTR potentiator, OXTR agonist, V1aR counter)
COc1ccccc1/C=N/NC(=O)c1ccccc1Cl	none
CC(C)c1ccc(/C=C/C(=O)NC(=S)Nc2ccc(CN3CCOCC3)cc2)cc1	TAAR1 antag 66.7
